Holding throughout (format): functional
The subject of one assay is P388. Nature of the assay: Cytotoxicity against mouse P388 cells after 3 days by MTT assay. The settings on record: P388, 72 h, read-out: ED50 (the source's name). In short, it runs like this: (§1)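 Cells were adapted to RPMI 1640 with 10% FCS and 1 mM […], then grown at 37 °C in 5% CO2. Seeding per well was 750 for A549, 750 for HT-29, 2000 for KB and 1500 for P-388. Three to eight concentrations spanning an 8- to 128-fold range were tested. After exposure, 1 mg/mL MTT was added for 4 h at 37 °C, formazan was dissolved in DMSO, and A540 was read. ED50 is the concentration giving 50% absorbance reduction versus untreated cells.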

For another assay, the system named is A549. Nature of the assay: Cytotoxicity against human A549 cells after 6 days by MTT assay. The settings on record: A549, 144 h, read-out: ED50 (the source's name). In short, it runs like this:
as §1

The test system of a further assay is HT-29. Nature of the assay: Cytotoxicity against human HT-29 cells after 6 days by MTT assay. The following applies: HT-29, 144 h, read-out: ED50 (the source's name). In short, it runs like this: as §1
The test system of another assay is KB. Nature of the assay: Cytotoxicity against human KB cells after 3 days by MTT assay. The settings on record: 72 h, read-out: ED50 (the source's name). In short, it runs like this: as §1

Converted amounts (≈) assume the structure as drawn.

EC50 data for nine molecules are collected here from ChEMBL document CHEMBL1144138, “Cytotoxic terpenoids from the Formosan soft coral Nephthea brassica” (1999).

Turning to `C=C(C)[C@H]1C/C=C(\C)CC/C=C(\C)CC/C=C(\C)CC1` [CEMBRENE_A], the EC50 in the assay with P388 amounted to 1.1 µg/mL (≈ 4.04 µM); in the assay on A549, 1.11 µg/mL (≈ 4.07 µM); in the assay with HT-29, 3.42 µg/mL (≈ 12.6 µM); in the assay on KB, 3.73 µg/mL (≈ 13.7 µM).

In the case of `C/C1=C\CC/C(C)=C/CC(C(C)(C)O)CC/C(C)=C/CC1` (stereo unspecified) [NEPHTHENOL], the EC50 in the assay on P388 was 0.42 µg/mL (≈ 1.45 µM); in the assay on A549, 2.72 µg/mL (≈ 9.36 µM); with HT-29, 3.01 µg/mL (≈ 10.4 µM); with KB, 1.81 µg/mL (≈ 6.23 µM).

Regarding `C=C(C)C1CC[C@@]2(C)CCC[C@@](C)(OC(C)=O)[C@@H]2C1` (stereo partly specified), the EC50 was 2.44 µg/mL (≈ 9.23 µM) in the assay on P388, 0.12 µg/mL (≈ 0.454 µM) in the assay on A549, more than 50 µg/mL in the assay on HT-29 and more than 50 µg/mL in the assay on KB.

Regarding `C=C(C)[C@@H]1CC/C(C)=C/CC/C(C)=C/CC[C@]2(C)O[C@H]2C1` [EPOXYCEMBRENE A], the EC50 with P388 came out at 0.4 µg/mL (≈ 1.39 µM); in the assay on A549, 3.61 µg/mL (≈ 12.5 µM); with HT-29, 2.72 µg/mL (≈ 9.43 µM); in the assay on KB, 3.41 µg/mL (≈ 11.8 µM).

For `C/C1=C\CCC2=C[C@H](OC2=O)C(C(C)(C)O)CC/C(C)=C/CC1` (stereo partly specified) [BRASSICOLIDE], the EC50 is 2.44 µg/mL (≈ 7.66 µM) in the assay with P388, more than 50 µg/mL in the assay on A549, 5.81 µg/mL (≈ 18.2 µM) with HT-29 and 2.4 µg/mL (≈ 7.54 µM) with KB.

Regarding `C=C[C@]1(C)CC[C@H](C(=C)C)C[C@@H]1C(=C)C`, the EC50 in the assay with P388 was 0.92 µg/mL (≈ 4.5 µM); in the assay with A549, more than 50 µg/mL; with HT-29, more than 50 µg/mL; in the assay with KB, more than 50 µg/mL.

Regarding `CC(=O)OC(C)(C)C1CC/C(C)=C/CC/C(C)=C/CCC2=C[C@@H]1OC2=O` (stereo partly specified) [BRASSICOLIDE ACETATE], the EC50 stood at 1.2 µg/mL in the assay with P388, 3.03 µg/mL in the assay with A549, 0.81 µg/mL in the assay with HT-29 and 0.72 µg/mL with KB.

Consider `C=C(C)C1CC[C@@]2(C)CCC[C@@](C)(O)[C@@H]2C1` (stereo partly specified), for which the EC50 in the assay with P388 was 3.86 µg/mL (≈ 17.4 µM); in the assay with A549, more than 50 µg/mL; in the assay on HT-29, more than 50 µg/mL; with KB, more than 50 µg/mL.

As to `C/C1=C\CC/C(C)=C/[C@H](O)C(C(C)(C)O)CC/C(C)=C/CC1` (stereo partly specified), the EC50 stood at 1.8 µg/mL (≈ 5.87 µM) with P388, 0.71 µg/mL (≈ 2.32 µM) with A549, 1.02 µg/mL (≈ 3.33 µM) with HT-29 and 0.23 µg/mL (≈ 0.75 µM) in the assay with KB.
